# Laboratory results reported in ChEMBL document CHEMBL1833790, “N-(2-{3-[3,5-bis(trifluoromethyl)phenyl]ureido}ethyl)-glycyrrhetinamide (6b): a novel anticancer glycyrrhetinic acid derivative that targets the proteasome and displays anti-kinase activity” (J Med Chem, 2011).
# Active and inactive are the calls of the source. No cut-off for these calls is given here.
# How the values were obtained:
# PC-3 = assay: Growth inhibition in apoptosis-sensitive human PC3 after 3 days by MTT assay; format: functional; conditions: PC-3, 72 h
# Outline: (§1)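 Cells grown in RPMI with 10% heat-inactivated FCS, 4 mM glutamine, gentamicin and penicillin–streptomycin. Drug exposure 3 days, growth read by MTT colorimetric assay. Nine concentrations from 0.01 to 100 μM in semilog steps, six replicates each; IC50 derived per cell line.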
# [1] = Chemical stability of the compound in MEM cell culture medium after 7 days by HPLC analysis; format: physicochemical; conditions: read-out: Stability
# Outline: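 Compound incubated in MEM culture medium at 37 °C for 7 days, then analysed by HPLC on RX-C8 (5 μm) column with MeOH–water 90:10 (0.1% TFA), diode-array detection. Expressed as % of incubated compound recovered.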
# U-373MG ATCC [2] = assay: Activation of caspase-like activity of 20S proteasome in human U373 cells at 3 uM after 2 days by bioluminescence assay; format: cell-based
# Outline: (§2)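 Caspase-like site, substrate Z-nLPnLD-Glo. U373 cells were plated at 5000 cells/mL for 48 h, then treated two days. Cells were PBS-washed and permeabilised with 0.025% digitonin before Proteasome-Glo reagent was added. Luminescence was read after 10 min in the dark. Triplicates, normalised to a parallel MTT viability assay under identical conditions.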
# A549 = assay: Growth inhibition in apoptosis-resistant human A549 after 3 days by MTT assay; format: functional; conditions: A549, 72 h; outline: as §1
# B16-F10 = assay: Growth inhibition in mouse B16F10 after 3 days by MTT assay; format: functional; conditions: B16-F10, 72 h; outline: as §1
# U-373MG ATCC [3] = assay: Activation of chymotrypsin-like activity of 20S proteasome in human U373 cells at 3 uM after 2 days by bioluminescence assay; format: cell-based
# Outline: (§3)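 Chymotrypsin-like site, substrate Suc-LLVY-Glo. U373 cells were seeded at 5000 cells/mL for 48 h and exposed two days. After a PBS wash and 0.025% digitonin permeabilisation, Proteasome-Glo reagent was added. Bioluminescence was read after 10 min dark incubation. Triplicates, normalised by a concurrent MTT viability assay run in identical conditions.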
# U-373MG ATCC [4] = assay: Inhibition of trypsin-like activity of 20S proteasome in human U373 cells at 3 uM after 2 days by bioluminescence assay; format: cell-based
# Outline: (§4)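 U373 GBM cells seeded at 5000 cells/mL and grown 48 h, then treated for two days. Cells washed in PBS and permeabilised with 0.025% digitonin. Proteasome-Glo reagent added with Suc-LLVY-Glo (chymotrypsin-like), Z-LRR-Glo (trypsin-like) or Z-nLPnLD-Glo (caspase-like) substrate. Luminescence read after 10 min in the dark and normalised to a parallel MTT viability assay; triplicates. MG-132 at 0.5 μM used as reference.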
# MCF7 = assay: Growth inhibition in apoptosis-sensitive human MCF7 after 3 days by MTT assay; format: functional; conditions: MCF7, 72 h; outline: as §1
# Hs 683 = assay: Growth inhibition in apoptosis-sensitive human Hs683 after 3 days by MTT assay; format: functional; conditions: Hs 683, 72 h; outline: as §1
# SK-MEL-28 = assay: Growth inhibition in apoptosis-resistant human SK-MEL-28 after 3 days by MTT assay; format: functional; conditions: SK-MEL-28, 72 h; outline: as §1
# T98G = assay: Growth inhibition in apoptosis-resistant human T98G after 3 days by MTT assay; format: functional; conditions: 72 h; outline: as §1
# [5] = Growth inhibition in apoptosis-resistant human U373 after 3 days by MTT assay; format: functional, U-373MG ATCC; conditions: U373 MG, 72 h; outline: as §1
# [6] = target: T1, Peroxisome proliferator-activated receptor gamma (Homo sapiens) (UniProt P37231); assay: Inhibition of PPARgamma activity in human U373 cells at 3 uM after 6 hrs by spectrophotometric analysis relative to control; format: cell-based; conditions: U-373MG ATCC
# T1 sequence (whole entry): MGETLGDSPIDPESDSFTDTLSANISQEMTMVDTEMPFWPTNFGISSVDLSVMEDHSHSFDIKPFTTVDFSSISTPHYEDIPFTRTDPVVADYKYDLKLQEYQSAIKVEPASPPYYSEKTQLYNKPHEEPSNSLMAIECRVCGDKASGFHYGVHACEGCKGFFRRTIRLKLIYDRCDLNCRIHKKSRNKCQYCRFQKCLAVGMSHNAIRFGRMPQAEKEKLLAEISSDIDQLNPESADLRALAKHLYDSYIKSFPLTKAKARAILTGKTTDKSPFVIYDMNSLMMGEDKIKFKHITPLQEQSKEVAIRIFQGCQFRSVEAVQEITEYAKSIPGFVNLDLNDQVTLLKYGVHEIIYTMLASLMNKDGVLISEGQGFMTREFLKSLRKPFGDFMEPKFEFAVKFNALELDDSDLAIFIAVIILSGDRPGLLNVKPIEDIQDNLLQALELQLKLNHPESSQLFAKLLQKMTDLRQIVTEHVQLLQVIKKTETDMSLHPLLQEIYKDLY
# Outline: (§5)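 Human U373 glioblastoma cells exposed to compound for 6 h, then detached with trypsin. Nuclear extracts prepared by hypotonic lysis with Nonidet P-40 and extraction buffer with protease inhibitor, clarified at 14 000 g, 4 °C. Extracts bound overnight at 4 °C in a PPAR-γ transcription factor ELISA kit, with primary antibody then HRP anti-rabbit. Absorbance read at 450 nm; triplicates, mean ± SD versus control.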
# U-373MG ATCC [7] = assay: Inhibition of trypsin-like activity of 20S proteasome in human U373 cells at 60 uM after 2 days by bioluminescence assay; format: cell-based; outline: as §4
# U-373MG ATCC [8] = assay: Activation of chymotrypsin-like activity of human proteasome in U373 at 60 uM after 2 days by bioluminescence assay; format: cell-based; outline: as §3
# U-373MG ATCC [9] = assay: Activation of caspase-like activity of 20S proteasome in human U373 cells at 60 uM after 2 days by bioluminescence assay; format: cell-based; outline: as §2
# [10] = target: T1, Peroxisome proliferator-activated receptor gamma (Homo sapiens); assay: Inhibition of PPARgamma activity in human U373 cells at 60 uM after 6 hrs by spectrophotometric analysis relative to control; format: cell-based; conditions: U-373MG ATCC; outline: as §5
# U-373MG ATCC [11] = assay: Activation of chymotrypsin-like activity of 20S proteasome in human U373 cells at 25 uM after 2 days by bioluminescence assay; format: cell-based; outline: as §3
# [12] = target: T1, Peroxisome proliferator-activated receptor gamma (Homo sapiens); assay: Inhibition of PPARgamma activity in human U373 cells at 25 uM after 6 hrs by spectrophotometric analysis relative to control; format: cell-based; conditions: U-373MG ATCC; outline: as §5
# U-373MG ATCC [13] = assay: Activation of caspase-like activity of 20S proteasome in human U373 cells at 25 uM after 2 days by bioluminescence assay; format: cell-based; outline: as §2
# U-373MG ATCC [14] = assay: Inhibition of trypsin-like activity of 20S proteasome in human U373 cells at 25 uM after 2 days by bioluminescence assay; format: cell-based; outline: as §4
# U-373MG ATCC [15] = assay: Inhibition of trypsin-like activity of 20S proteasome in human U373 cells at 50 uM after 2 days by bioluminescence assay; format: cell-based; outline: as §4
# U-373MG ATCC [16] = assay: Activation of caspase-like activity of 20S proteasome in human U373 cells at 50 uM after 2 days by bioluminescence assay; format: cell-based; outline: as §2
# U-373MG ATCC [17] = assay: Activation of chymotrypsin-like activity of 20S proteasome in human U373 cells at 50 uM after 2 days by bioluminescence assay; format: cell-based; outline: as §3
# [18] = target: T1, Peroxisome proliferator-activated receptor gamma (Homo sapiens); assay: Inhibition of PPARgamma activity in human U373 cells at 50 uM after 6 hrs by spectrophotometric analysis relative to control; format: cell-based; conditions: U-373MG ATCC; outline: as §5
# U-373MG ATCC [19] = assay: Activation of chymotrypsin-like activity of 20S proteasome in human U373 cells at 70 uM after 2 days by bioluminescence assay; format: cell-based; outline: as §3
# U-373MG ATCC [20] = assay: Activation of caspase-like activity of 20S proteasome in human U373 cells at 70 uM after 2 days by bioluminescence assay; format: cell-based; outline: as §2
# [21] = target: T1, Peroxisome proliferator-activated receptor gamma (Homo sapiens); assay: Inhibition of PPARgamma activity in human U373 cells at 70 uM after 6 hrs by spectrophotometric analysis relative to control; format: cell-based; conditions: U-373MG ATCC; outline: as §5
# U-373MG ATCC [22] = assay: Inhibition of trypsin-like activity of 20S proteasome in human U373 cells at 70 uM after 2 days by bioluminescence assay; format: cell-based; outline: as §4
# [23] = target: T1, Peroxisome proliferator-activated receptor gamma (Homo sapiens); assay: Inhibition of PPARgamma activity in human U373 cells at 30 uM after 6 hrs by spectrophotometric analysis relative to control; format: cell-based; conditions: U-373MG ATCC; outline: as §5
# U-373MG ATCC [24] = assay: Activation of chymotrypsin-like activity of 20S proteasome in human U373 cells at 30 uM after 2 days by bioluminescence assay; format: cell-based; outline: as §3
# U-373MG ATCC [25] = assay: Activation of caspase-like activity of 20S proteasome in human U373 cells at 30 uM after 2 days by bioluminescence assay; format: cell-based; outline: as §2
# U-373MG ATCC [26] = assay: Inhibition of trypsin-like activity of 20S proteasome in human U373 cells at 30 uM after 2 days by bioluminescence assay; format: cell-based; outline: as §4
# U-373MG ATCC [27] = assay: Inhibition of trypsin-like activity of 20S proteasome in human U373 cells at 80 uM after 2 days by bioluminescence assay; format: cell-based; outline: as §4
# U-373MG ATCC [28] = assay: Activation of caspase-like activity of 20S proteasome in human U373 cells at 80 uM after 2 days by bioluminescence assay; format: cell-based; outline: as §2
# U-373MG ATCC [29] = assay: Activation of chymotrypsin-like activity of 20S proteasome in human U373 cells at 80 uM after 2 days by bioluminescence assay; format: cell-based; outline: as §3
# [30] = target: T1, Peroxisome proliferator-activated receptor gamma (Homo sapiens); assay: Inhibition of PPARgamma activity in human U373 cells at 80 uM after 6 hrs by spectrophotometric analysis relative to control; format: cell-based; conditions: U-373MG ATCC; outline: as §5
GI50 (PC-3) [µM],remaining at 168 h [1] [%],GI50 (A549) [µM],GI50 (B16-F10) [µM],GI50 (MCF7) [µM],GI50 (SK-MEL-28) [µM],SMILES,GI50 (Hs 683) [µM],GI50 (T98G) [µM],GI50 [5] [µM],other results
2,68,2,3,3,3,COc1cc(/C=C/C(C)=O)ccc1OC(=O)[C@@]1(C)CC[C@]2(C)CC[C@]3(C)C(=CC(=O)[C@@H]4[C@@]5(C)CC[C@H](O)C(C)(C)[C@@H]5CC[C@]43C)[C@@H]2C1,3,3,2,Activity (U-373MG ATCC [2]): Active; Activity (U-373MG ATCC [3]): Active; inhibition (U-373MG ATCC [4]): Active; inhibition [6]: Active
34,86,52,37,34,> 100,COc1ccc(CCNC(=O)[C@@]2(C)CC[C@]3(C)CC[C@]4(C)C(=CC(=O)[C@@H]5[C@@]6(C)CC[C@H](O)C(C)(C)[C@@H]6CC[C@]54C)[C@@H]3C2)cc1OC,59,91,43,inhibition (U-373MG ATCC [7]): Active; Activity (U-373MG ATCC [8]): Active; Activity (U-373MG ATCC [9]): Active; inhibition [10]: Active
9,94,31,34,30,38,CC1(C)[C@@H](O)CC[C@]2(C)[C@H]3C(=O)C=C4[C@@H]5C[C@@](C)(C(=O)NCCNC(=S)Nc6ccccc6)CC[C@]5(C)CC[C@@]4(C)[C@]3(C)CC[C@@H]12,8,25,29,Activity (U-373MG ATCC [11]): Active; inhibition [12]: Active; Activity (U-373MG ATCC [13]): Active; inhibition (U-373MG ATCC [14]): Active
35,95,37,39,29,65,CC1(C)[C@@H](O)CC[C@]2(C)[C@H]3C(=O)C=C4[C@@H]5C[C@@](C)(C(=O)NCc6ccc(C(F)(F)F)cc6)CC[C@]5(C)CC[C@@]4(C)[C@]3(C)CC[C@@H]12,49,67,44,inhibition (U-373MG ATCC [15]): Active; Activity (U-373MG ATCC [16]): Active; Activity (U-373MG ATCC [17]): Active; inhibition [18]: Active
43,94,40,31,38,> 100,COc1ccc2[nH]cc(CCNC(=O)[C@@]3(C)CC[C@]4(C)CC[C@]5(C)C(=CC(=O)[C@@H]6[C@@]7(C)CC[C@H](O)C(C)(C)[C@@H]7CC[C@]65C)[C@@H]4C3)c2c1,57,> 100,75,Activity (U-373MG ATCC [19]): Active; Activity (U-373MG ATCC [20]): Active; inhibition [21]: Active; inhibition (U-373MG ATCC [22]): Active
36,89,42,23,28,32,COC(=O)[C@@]1(C)CC[C@]2(C)CC[C@]3(C)C(=CC(=O)[C@@H]4[C@@]5(C)C=C(I)C(=O)C(C)(C)[C@@H]5CC[C@]43C)[C@@H]2C1,48,6,42,inhibition [23]: Active; Activity (U-373MG ATCC [24]): Active; Activity (U-373MG ATCC [25]): Active; inhibition (U-373MG ATCC [26]): Active
52,93,> 100,49,56,> 100,COc1ccc(CCNC(=O)[C@@]2(C)CC[C@]3(C)CC[C@]4(C)C(=CC(=O)[C@@H]5[C@@]6(C)CCC(=O)C(C)(C)[C@@H]6CC[C@]54C)[C@@H]3C2)cc1,91,> 100,69,inhibition (U-373MG ATCC [27]): Active; Activity (U-373MG ATCC [28]): Active; Activity (U-373MG ATCC [29]): Active; inhibition [30]: Active
